Reference: ChEMBL document CHEMBL1138498 (J Med Chem, 2009)
Blank lines part the entries; values can stand above or below the molecule they belong to.

Columns and labels:
[1] = test system: Meriones unguiculatus; assay: Inhibition of GR-73632-induced foot tapping in po dosed Mongolian gerbil assessed as duration of repetitive hind foot tapping administered 1 hr before GR-73632 challenge measured after 8 hrs; format: functional; settings: read-out: ID50 (the source's name)
Outline: (§1)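 Male Mongolian gerbils (45-70 g), at least seven per group, received vehicle or compound orally (10 mL/kg) at 1, 2, 4 or 8 h before icv GR73632 (3 pmol/5 µL). Foot tapping was then scored. Doses were compared by ANOVA with Dunnett's test.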

[2] = test system: Meriones unguiculatus; assay: Inhibition of GR-73632-induced foot tapping in po dosed Mongolian gerbil assessed as duration of repetitive hind foot tapping administered 1 hr before GR-73632 challenge; format: functional; settings: read-out: ID50 (the source's name); outline: as §1
[3] = target: T1, Substance-P receptor (Homo sapiens, UniProt P25103); assay: Displacement of [3H]substance P from human recombinant NK1 receptor expressed in CHO cells; format: cell-based
[4] = target: T1, Substance-P receptor; settings: CHO
[5] = Half life in rat; format: ADME, organism-based; settings: in vivo
[6] = Plasma clearance in dog; format: ADME, organism-based, Canis lupus familiaris
[7] = target: T1, Substance-P receptor; settings: CHO; remark: listed apart in the source
[8] = Plasma clearance in rat; format: ADME, organism-based
[9] = test system: Meriones unguiculatus; assay: Inhibition of GR-73632-induced foot tapping in po dosed Mongolian gerbil assessed as duration of repetitive hind foot tapping administered 1 hr before GR-73632 challenge measured after 2 hrs; format: functional; settings: read-out: ID50 (the source's name); outline: as §1
[10] = Bioavailability in rat; format: ADME, organism-based; settings: in vivo
[11] = test system: Meriones unguiculatus; assay: Inhibition of GR-73632-induced foot tapping in po dosed Mongolian gerbil assessed as duration of repetitive hind foot tapping administered 1 hr before GR-73632 challenge measured after 4 hrs; format: functional; settings: read-out: ID50 (the source's name); outline: as §1
[12] = Bioavailability in dog; format: ADME, organism-based, Canis lupus familiaris; settings: in vivo
[13] = test system: Meriones unguiculatus; assay: Inhibition of GR-73632-induced foot tapping in po dosed Mongolian gerbil assessed as duration of repetitive hind foot tapping administered 1 hr before GR-73632 challenge measured after 1 hr; format: functional; settings: read-out: ID50 (the source's name); outline: as §1
[14] = Half life in dog; format: ADME, organism-based, Canis lupus familiaris; settings: in vivo
[15] = Ratio of drug level in brain to plasma in rat at 1 mg/kg, iv after 5 mins

T1 sequence (P25103 whole entry): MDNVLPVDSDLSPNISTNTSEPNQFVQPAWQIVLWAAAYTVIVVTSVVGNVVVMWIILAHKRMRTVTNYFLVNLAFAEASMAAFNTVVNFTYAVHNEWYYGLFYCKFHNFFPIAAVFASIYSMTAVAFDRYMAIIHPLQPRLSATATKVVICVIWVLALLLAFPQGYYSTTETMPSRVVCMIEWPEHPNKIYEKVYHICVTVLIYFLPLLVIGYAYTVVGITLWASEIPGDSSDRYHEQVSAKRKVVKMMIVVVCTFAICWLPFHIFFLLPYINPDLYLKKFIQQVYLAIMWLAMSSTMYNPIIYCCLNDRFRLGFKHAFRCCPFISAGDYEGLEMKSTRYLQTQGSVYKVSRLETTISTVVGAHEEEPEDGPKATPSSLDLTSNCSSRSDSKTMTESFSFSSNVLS

SMILES: Cc1cc(F)ccc1[C@H]1CNCCN1C(=O)N(C)Cc1cc(C(F)(F)F)cc(C(F)(F)F)c1
ED50 [1]: 0.3 mg/kg | ED50 [2]: 0.2 mg/kg

SMILES: CC(=O)O.Cc1cc(F)ccc1[C@H]1CNCCN1C(=O)N(C)[C@@H](C)c1cc(C(F)(F)F)cc(C(F)(F)F)c1
ED50 [2]: 0.036 mg/kg

SMILES: Cc1cc(F)ccc1[C@H]1CNCCN1C(=O)N(C)[C@H](C)c1cc(C(F)(F)F)cc(C(F)(F)F)c1 [VESTIPITANT]
half-life [5]: 5 h | clearance [6]: 15 mL/min/kg | T1/2 [7]: 0.995 h | clearance [8]: 19 mL/min/kg | ED50 [9]: 0.007 mg/kg | bioavailability [10]: 44% | ED50 [11]: 0.002 mg/kg | bioavailability [12]: 71% | ED50 [13]: 0.014 mg/kg | half-life [14]: 11 h | ED50 [1]: 0.027 mg/kg | ED50 [2]: 0.014 mg/kg | pKb [4]: 9.87 | Kp at 5 min [15]: 1.3

The next lines start with results.

Ki [3]: 8.71 nM | pKb [4]: 8.56
SMILES: Cc1cc(F)ccc1N1CCNCC1C(=O)N(C)Cc1cc(C(F)(F)F)cc(C(F)(F)F)c1 (centres undefined)

Ki [3]: 18.2 nM
SMILES: Cc1cc(F)ccc1[C@@H]1CNCCN1C(=O)N(C)Cc1cc(C(F)(F)F)cc(C(F)(F)F)c1
ED50 [2]: 5.6 mg/kg

Ki [3]: 1.29 nM
SMILES: Cc1cc(F)ccc1C1CNCCN1C(=O)N(C)Cc1cc(C(F)(F)F)cc(C(F)(F)F)c1 (racemic)

Ki [3]: 0.0501 nM
SMILES: COc1ccc(-n2nnnc2C(F)(F)F)cc1CN[C@H]1CCCN[C@H]1c1ccccc1 [VOFOPITANT]
ED50 [2]: 0.6 mg/kg
